Measured values taken from ChEMBL document CHEMBL2176938, “Virtual screening and optimization yield low-nanomolar inhibitors of the tautomerase activity of Plasmodium falciparum macrophage migration inhibitory factor” (J Med Chem, 2012).

What follows are molecules tested against T1, Macrophage migration inhibitory factor (Homo sapiens, UniProt P14174) (assay: Inhibition of human MIF). Conditions: not given; call rule not given here.
T1 sequence (P14174 whole entry): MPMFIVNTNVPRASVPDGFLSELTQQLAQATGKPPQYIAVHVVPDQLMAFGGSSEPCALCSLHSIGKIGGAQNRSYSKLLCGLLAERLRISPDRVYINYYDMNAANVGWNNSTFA

Row | Compound | Ki
1 | COc1cccc(Oc2cc(C)nc(N3CCOCC3)c2)c1 | Not Active

Same assay, conditions: read-out: Ki

Row | Compound | Ki [µM]
2 | Cc1cc(Oc2cccc(O)c2)cc(-c2ccccc2)n1 | 101
3 | COc1ccc(-c2cc(Oc3cc(C)cc(OC)c3)cc(C)n2)cc1 | 270

Each molecule was assayed against T2, Macrophage migration inhibitory factor homologue (Plasmodium falciparum (isolate 3D7), UniProt Q8I5C5) (assay: Inhibition of recombinant Plasmodium falciparum MIF expressed in Escherichia coli BL21 (DE3) assessed as ketonization of enol form of 4-HPP substrate after 10 mins). Conditions: not given.
T2 sequence (Q8I5C5 whole entry): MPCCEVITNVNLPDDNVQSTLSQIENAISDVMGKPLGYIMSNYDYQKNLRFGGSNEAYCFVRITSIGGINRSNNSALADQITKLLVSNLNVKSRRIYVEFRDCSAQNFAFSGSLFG
How it was run: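 PfMIF (75 nM trimer) in 25 mM potassium phosphate pH 7.4, preincubated 10 min with inhibitor at 1.5, 5 and 10 μM; DMSO vehicle 1% final. Started by adding enol 4-HPP (dissolved in absolute EtOH, stored −20°C) at varied concentrations. Enol-to-keto conversion read as fall in absorbance at 306 nm over 90 s; Ki values derived.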

Row | Ki | Compound | IC50 [µM]
4 | Not Active | CC1(C)CC(=O)C=C(Nc2ccc(S(N)(=O)=O)cc2)C1 | –
5 | Not Active | CNC(=O)c1cccc2cccc(Sc3ccccc3C(=O)O)c12 | –
6 | Not Active | CC(=O)c1ccc(-c2ccc(C(=O)N3CCC(C(N)=O)CC3)o2)cc1 | –
7 | Not Active | CN1C(=O)N[C@@H](c2ccccc2)C2=C1CN(c1cccc(C(=O)O)c1)C2=O | –
8 | Not Active | Oc1cccc(Oc2ccc(-c3cccc(O)c3)cc2)c1 | –
9 | Not Active | Oc1ccc(-c2ccc(Oc3cccc(O)c3)cc2)cc1 | –
10 | Not Active | Oc1cccc(Oc2ccc(-c3ccc(O)c(O)c3)cc2)c1 | –
11 | Not Active | COc1ccc(-c2ccc(Oc3cccc(OC)c3)cc2)cc1 | –
12 | Not Active | COc1cccc(Oc2ccc(-c3ccc(OC)c(OC)c3)cc2)c1 | –
13 | Not Active | COc1ccc(-c2ccc(Oc3cccc(OC)c3)cn2)cc1 | –
14 | Not Active | Cc1cc(O)cc(Oc2ccnc(-c3ccc(O)cc3)c2)c1 | –
15 | Not Active | COc1ccc(C(=O)c2oc3ccccc3c2NC(=O)C(C)C)cc1Cl | –
16 | Not Active | CCc1ccc(CNc2ccc(S(N)(=O)=O)cc2)cc1 | –
17 | Not Active | CCC[C@H](C(=O)Nc1ccc(F)c(F)c1F)c1ccccc1 | –
18 | Not Active | O=C(O)c1ccccc1C(=O)Nc1ncccc1OCc1ccc(Cl)c(Cl)c1 | –
19 | Not Active | O=C1C(=O)N(CNc2ccc3ccccc3c2)c2ccccc21 | –
20 | – | CC(=O)O[C@@H]1C[C@H]2C(C)(C)C(=O)C=C[C@]2(C)[C@H]2CC[C@@]3(C)[C@H](c4ccoc4)C(=O)[C@H]4O[C@]43[C@@]21C [EPOXYAZADIRADIONE] | 10

Row | Compound | Ki | IC50 [µM]
21 | O=C(NCc1ccc(F)cc1F)Nc1cnccc1C(F)(F)F | Not Active | –
22 | COc1ccc(NC(=O)[C@H]2CCC(C)=C(C)[C@@H]2C(=O)O)c(N2CCOCC2)n1 | Not Active | –
23 | COc1ccc(Oc2cc(C)nc(-c3ccccc3)n2)cc1 | Not Active | –
24 | COc1ccc(-c2cc(Oc3cccc(OC)c3)ccn2)cc1 | Not Active | –
25 | CCc1ccc([C@H]2C[C@H](c3cccc(C)c3)n3ncnc3N2)cc1 | Not Active | –
26 | O=C(O)c1ccccc1C(=O)N(Cc1cccnc1)Cc1ccc(Cl)cc1Cl | Not Active | –

Same assay, conditions: read-out: Ki

Row | Compound | Ki [µM]
27 | NS(=O)(=O)c1ccc(NC2=CC(=O)C(=O)c3ccccc32)cc1 | 99
28 | Oc1cccc(Oc2c(F)c(F)nc(N3CCOCC3)c2F)c1 | 8.6
29 | Oc1cccc(Oc2c(F)c(N3CCOCC3)nc(F)c2Cl)c1 | 15.5
30 | Oc1cccc(Oc2c(F)c(F)nc(N3CCCCC3)c2F)c1 | 28.6
31 | Cc1cc(Oc2cccc(O)c2)nc(-c2ccccc2)n1 | 19.3
32 | COc1ccc(-c2nnc3ccc(Oc4cccc(O)c4)nn23)cc1 | 122
33 | Oc1cccc(Oc2ccnc(N3CCOCC3)c2)c1 | 43.4
34 | COc1cccc(Oc2ccnc(N3CCOCC3)c2)c1 | 22.9
35 | Oc1cccc(Oc2ccc(-c3cccc(O)c3)nc2)c1 | 6.9
36 | Oc1ccc(-c2ccc(Oc3cccc(O)c3)cn2)cc1 | 67.6
37 | COc1cccc(Oc2ccc(-c3cccc(OC)c3)nc2)c1 | 57.2
38 | N#Cc1cccc(Oc2ccc(-c3cccc(O)c3)nc2)c1 | 0.37
39 | COc1cc(OC)cc(Oc2ccnc(N3CCOCC3)c2)c1 | 122
40 | COc1cc(C)cc(Oc2ccnc(N3CCOCC3)c2)c1 | 5.6
41 | COc1cc(Cl)cc(Oc2ccnc(N3CCOCC3)c2)c1 | 2.6
42 | CCOc1cccc(Oc2ccnc(N3CCOCC3)c2)c1 | 6.9
43 | CCOc1cccc(Oc2cc(C)nc(N3CCOCC3)c2)c1 | 7.2
44 | COc1cc(C)cc(Oc2cc(C)nc(N3CCOCC3)c2)c1 | 1.2
45 | Cc1cc(Oc2cccc(C#N)c2)cc(N2CCOCC2)n1 | 11.3
46 | COc1cccc(Oc2cc(C)nc(N3CCOCC3)c2)c1 | 0.043
47 | COc1cccc(Oc2cc(C)nc(-c3ccccc3)n2)c1 | 5.5
48 | Cc1cc(Oc2ccc(O)cc2)nc(-c2ccccc2)n1 | 93.3
49 | Cc1cc(Oc2cccc(C#N)c2)nc(-c2ccccc2)n1 | 1.6
50 | Cc1cc(Oc2cccc(O)c2)cc(-c2ccccc2)n1 | 0.039
51 | COc1cccc(Oc2cc(C)nc(-c3ccccc3)c2)c1 | 7.7
52 | Oc1ccc(-c2cc(Oc3cccc(O)c3)ccn2)cc1 | 3
53 | COc1ccc(-c2cc(Oc3cc(C)cc(OC)c3)ccn2)cc1 | 0.37
54 | COc1ccc(-c2cc(Oc3cc(C)cc(OC)c3)cc(C)n2)cc1 | 0.038
55 | O=C1N=C(Nc2cccc(O)c2)S/C1=C\c1cccc(O)c1 | 20.6
56 | NC(=O)CSC1=Nc2ccccc2C2=N[C@H](Cc3c[nH]c4ccccc34)C(=O)N12 | 25.4
